{
  "source": "ChEMBL document CHEMBL5696442",
  "about": "“Discovery of type II inhibitors of TGFβ-activated kinase 1 (TAK1) and mitogen-activated protein kinase kinase kinase kinase 2 (MAP4K2)” (J Med Chem, 2015)",
  "key": {"[1]": {"target": "Mitogen-activated protein kinase 9 (Homo sapiens, UniProt P45984)", "sequence (P45984 whole entry, looked up)": "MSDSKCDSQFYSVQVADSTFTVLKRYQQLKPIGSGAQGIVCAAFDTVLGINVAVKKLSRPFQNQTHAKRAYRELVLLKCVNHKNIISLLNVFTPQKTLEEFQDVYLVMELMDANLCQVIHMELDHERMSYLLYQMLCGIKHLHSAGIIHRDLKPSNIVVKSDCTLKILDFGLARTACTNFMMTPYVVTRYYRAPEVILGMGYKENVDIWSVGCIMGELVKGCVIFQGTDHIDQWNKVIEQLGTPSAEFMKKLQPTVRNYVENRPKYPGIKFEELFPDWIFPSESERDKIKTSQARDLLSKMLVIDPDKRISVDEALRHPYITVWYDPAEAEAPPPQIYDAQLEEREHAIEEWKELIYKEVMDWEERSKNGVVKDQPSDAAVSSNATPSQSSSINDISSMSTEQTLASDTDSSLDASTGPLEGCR", "experiment": "Inhibition of JNK2 Lys2 labeling site in human Huh-7 cell lysate at 1 uM by KiNativ Profiling analysis relative to control", "assay_type": "subcellular"}, "[2]": {"target": "Mitogen-activated protein kinase 10 (Homo sapiens, UniProt P53779)", "sequence (P53779 whole entry)": "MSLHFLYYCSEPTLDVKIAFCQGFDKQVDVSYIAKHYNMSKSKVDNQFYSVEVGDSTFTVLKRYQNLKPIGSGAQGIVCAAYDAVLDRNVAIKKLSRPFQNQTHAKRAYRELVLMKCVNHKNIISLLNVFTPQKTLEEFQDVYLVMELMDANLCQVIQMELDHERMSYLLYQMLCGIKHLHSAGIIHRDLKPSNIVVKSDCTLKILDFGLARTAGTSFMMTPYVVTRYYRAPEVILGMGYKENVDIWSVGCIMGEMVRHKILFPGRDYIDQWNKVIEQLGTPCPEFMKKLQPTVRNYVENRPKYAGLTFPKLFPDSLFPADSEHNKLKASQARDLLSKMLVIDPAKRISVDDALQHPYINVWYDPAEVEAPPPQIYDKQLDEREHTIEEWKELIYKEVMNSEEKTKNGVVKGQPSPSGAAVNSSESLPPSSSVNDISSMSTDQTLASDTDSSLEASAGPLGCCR", "experiment": "Inhibition of JNK3 Lys2 labeling site in human A-375 cells at 5 uM by KiNativ Profiling analysis relative to control", "assay_type": "cell-based"}, "[3]": {"target": "Serine/threonine-protein kinase B-raf (Homo sapiens, UniProt P15056)", "sequence (P15056 whole entry)": "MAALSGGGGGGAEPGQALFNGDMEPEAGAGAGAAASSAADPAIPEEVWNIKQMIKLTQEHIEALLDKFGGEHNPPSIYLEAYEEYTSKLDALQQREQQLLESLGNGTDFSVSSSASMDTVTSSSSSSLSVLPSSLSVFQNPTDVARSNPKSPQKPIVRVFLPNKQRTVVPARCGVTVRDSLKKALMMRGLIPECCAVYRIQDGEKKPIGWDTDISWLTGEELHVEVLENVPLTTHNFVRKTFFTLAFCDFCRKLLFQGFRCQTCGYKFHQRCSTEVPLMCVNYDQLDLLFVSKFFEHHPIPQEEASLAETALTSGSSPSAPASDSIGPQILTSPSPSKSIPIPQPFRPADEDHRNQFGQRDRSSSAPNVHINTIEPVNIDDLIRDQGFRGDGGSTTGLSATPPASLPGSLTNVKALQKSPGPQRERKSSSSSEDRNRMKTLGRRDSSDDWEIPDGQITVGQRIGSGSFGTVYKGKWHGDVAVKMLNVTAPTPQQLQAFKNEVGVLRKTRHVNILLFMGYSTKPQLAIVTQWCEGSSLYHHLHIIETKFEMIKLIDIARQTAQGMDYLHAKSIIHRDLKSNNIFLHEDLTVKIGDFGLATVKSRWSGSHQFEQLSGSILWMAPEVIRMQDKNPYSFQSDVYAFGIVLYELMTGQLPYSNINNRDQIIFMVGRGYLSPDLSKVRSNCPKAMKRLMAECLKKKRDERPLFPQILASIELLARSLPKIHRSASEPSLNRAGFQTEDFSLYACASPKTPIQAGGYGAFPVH", "experiment": "Inhibition of BRAF (unknown origin) Lys2 labeling site by KiNativ Profiling analysis"}, "[4]": {"target": "T1, Inhibitor of nuclear factor kappa-B kinase subunit epsilon (Homo sapiens) (UniProt Q14164)", "T1 sequence (whole entry)": "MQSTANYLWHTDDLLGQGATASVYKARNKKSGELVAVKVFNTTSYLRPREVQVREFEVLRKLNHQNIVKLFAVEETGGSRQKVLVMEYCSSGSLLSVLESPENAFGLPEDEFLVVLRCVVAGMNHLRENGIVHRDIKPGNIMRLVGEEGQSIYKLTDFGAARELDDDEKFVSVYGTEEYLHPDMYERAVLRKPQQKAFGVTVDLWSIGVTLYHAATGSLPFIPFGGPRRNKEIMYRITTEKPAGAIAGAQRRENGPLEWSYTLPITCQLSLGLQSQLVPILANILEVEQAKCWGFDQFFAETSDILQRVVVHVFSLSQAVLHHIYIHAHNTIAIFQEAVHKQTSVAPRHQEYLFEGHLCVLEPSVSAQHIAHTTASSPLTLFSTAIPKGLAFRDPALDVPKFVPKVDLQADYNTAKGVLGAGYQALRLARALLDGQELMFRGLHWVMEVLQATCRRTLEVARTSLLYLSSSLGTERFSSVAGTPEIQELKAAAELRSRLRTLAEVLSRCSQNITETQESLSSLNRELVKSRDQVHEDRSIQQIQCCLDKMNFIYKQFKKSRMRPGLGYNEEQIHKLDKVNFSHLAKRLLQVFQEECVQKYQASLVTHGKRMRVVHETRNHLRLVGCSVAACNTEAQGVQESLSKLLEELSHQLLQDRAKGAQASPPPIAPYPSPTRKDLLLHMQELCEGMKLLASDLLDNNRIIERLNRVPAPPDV", "experiment": "Inhibition of IKKe Lys2 labeling site in human A-375 cells at 0.5 uM by KiNativ Profiling analysis relative to control", "assay_type": "cell-based"}, "[5]": {"experiment": "Inhibition of p70S6K Lys2 labeling site in human A-375 cells at 0.05 uM by KiNativ Profiling analysis relative to control", "conditions": "condition cancer"}, "[6]": {"target": "T2, Serine/threonine-protein kinase NLK (Homo sapiens) (UniProt Q9UBE8)", "T2 sequence (whole entry)": "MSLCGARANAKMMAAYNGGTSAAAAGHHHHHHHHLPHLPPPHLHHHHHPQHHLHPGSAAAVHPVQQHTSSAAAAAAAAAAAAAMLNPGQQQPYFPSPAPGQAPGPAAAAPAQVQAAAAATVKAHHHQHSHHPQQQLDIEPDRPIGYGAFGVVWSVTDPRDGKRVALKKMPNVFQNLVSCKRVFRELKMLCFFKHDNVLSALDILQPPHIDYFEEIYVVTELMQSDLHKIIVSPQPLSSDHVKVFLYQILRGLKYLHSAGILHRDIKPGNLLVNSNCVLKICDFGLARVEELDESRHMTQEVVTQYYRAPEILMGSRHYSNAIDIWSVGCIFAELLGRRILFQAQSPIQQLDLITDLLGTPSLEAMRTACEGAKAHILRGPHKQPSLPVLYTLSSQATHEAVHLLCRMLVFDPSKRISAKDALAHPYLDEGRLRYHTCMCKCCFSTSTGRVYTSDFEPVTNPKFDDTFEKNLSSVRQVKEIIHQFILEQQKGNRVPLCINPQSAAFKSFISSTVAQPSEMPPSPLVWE", "experiment": "Inhibition of NLK Lys2 labeling site in human A-375 cells at 5 uM by KiNativ Profiling analysis relative to control", "assay_type": "cell-based"}, "[7]": {"target": "Casein kinase I isoform epsilon (Homo sapiens) (UniProt P49674)", "sequence (P49674 whole entry, looked up, canonical isoform)": "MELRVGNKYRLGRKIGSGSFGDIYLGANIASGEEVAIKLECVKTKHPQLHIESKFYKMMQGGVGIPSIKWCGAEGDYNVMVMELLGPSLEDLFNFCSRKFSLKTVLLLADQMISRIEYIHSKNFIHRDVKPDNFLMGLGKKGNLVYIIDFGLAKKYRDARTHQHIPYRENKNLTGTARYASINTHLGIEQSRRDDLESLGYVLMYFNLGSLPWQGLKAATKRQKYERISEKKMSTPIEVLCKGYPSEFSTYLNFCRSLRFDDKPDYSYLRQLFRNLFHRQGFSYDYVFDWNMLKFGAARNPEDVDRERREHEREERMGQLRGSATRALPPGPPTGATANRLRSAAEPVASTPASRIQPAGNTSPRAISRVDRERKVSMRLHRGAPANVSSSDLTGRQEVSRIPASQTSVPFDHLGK", "experiment": "Inhibition of CK1epsilon Lys2 labeling site in human A-375 cells at 0.05 uM by KiNativ Profiling analysis relative to control", "assay_type": "cell-based"}, "[8]": {"target": "Mitogen-activated protein kinase kinase kinase kinase 4 (Homo sapiens, UniProt O95819)", "experiment": "Inhibition of ZC1/HGK Lys1 labeling site in human A-375 cells at 0.5 uM by KiNativ Profiling analysis relative to control", "assay_type": "cell-based"}, "[9]": {"target": "T3, Inhibitor of nuclear factor kappa-B kinase subunit alpha (Homo sapiens) (UniProt O15111)", "T3 sequence (whole entry)": "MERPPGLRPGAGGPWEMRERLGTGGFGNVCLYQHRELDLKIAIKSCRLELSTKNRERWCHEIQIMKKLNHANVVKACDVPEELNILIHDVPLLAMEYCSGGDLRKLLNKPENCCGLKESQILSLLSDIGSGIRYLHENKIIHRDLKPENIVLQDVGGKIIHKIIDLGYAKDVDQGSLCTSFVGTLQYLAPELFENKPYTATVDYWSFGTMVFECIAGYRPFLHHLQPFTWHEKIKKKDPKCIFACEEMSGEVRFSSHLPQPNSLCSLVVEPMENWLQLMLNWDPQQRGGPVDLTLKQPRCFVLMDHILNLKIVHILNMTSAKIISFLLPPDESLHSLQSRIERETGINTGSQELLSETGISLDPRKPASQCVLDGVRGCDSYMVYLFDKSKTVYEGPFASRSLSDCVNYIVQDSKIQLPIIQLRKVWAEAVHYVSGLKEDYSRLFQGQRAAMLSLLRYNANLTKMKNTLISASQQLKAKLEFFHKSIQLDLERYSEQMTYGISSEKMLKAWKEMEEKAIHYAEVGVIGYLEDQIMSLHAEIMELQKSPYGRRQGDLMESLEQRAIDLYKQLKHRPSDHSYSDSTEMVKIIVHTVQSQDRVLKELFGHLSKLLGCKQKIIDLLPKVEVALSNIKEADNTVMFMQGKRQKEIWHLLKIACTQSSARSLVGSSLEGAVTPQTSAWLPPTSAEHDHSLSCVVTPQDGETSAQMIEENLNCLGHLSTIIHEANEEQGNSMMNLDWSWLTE", "experiment": "Inhibition of IKKa Lys2 labeling site in human A-375 cells at 0.5 uM by KiNativ Profiling analysis relative to control", "assay_type": "cell-based"}, "[10]": {"target": "Calcium/calmodulin-dependent protein kinase type 1 (Homo sapiens) (UniProt Q14012)", "sequence (Q14012 whole entry, looked up)": "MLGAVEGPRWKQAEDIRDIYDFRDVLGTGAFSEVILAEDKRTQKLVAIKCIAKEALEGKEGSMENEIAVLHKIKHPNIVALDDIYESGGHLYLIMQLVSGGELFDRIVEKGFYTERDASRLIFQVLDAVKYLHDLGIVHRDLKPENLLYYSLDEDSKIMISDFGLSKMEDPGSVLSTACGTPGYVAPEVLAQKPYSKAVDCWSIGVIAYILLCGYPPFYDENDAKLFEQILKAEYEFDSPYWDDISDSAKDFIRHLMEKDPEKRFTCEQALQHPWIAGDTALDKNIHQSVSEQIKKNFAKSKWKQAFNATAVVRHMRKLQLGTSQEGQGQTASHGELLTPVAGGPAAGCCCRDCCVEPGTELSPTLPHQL", "experiment": "Inhibition of CAMK1 alpha Lys1 labeling site in human A-375 cells at 5 uM by KiNativ Profiling analysis relative to control", "assay_type": "cell-based", "how_it_was_run": "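Intact A375 melanoma cells were treated with compound at 5 or 0.5 μM, then lysed. Lysate kinases were labeled with a lysine-reactive ATP or ADP-biotin probe (KiNativ). Inhibition is read as protection of each kinase labeling site from probe labeling.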"}, "[11]": {"target": "Serine/threonine-protein kinase ATR (Homo sapiens) (UniProt Q13535)", "sequence (Q13535 whole entry, looked up)": "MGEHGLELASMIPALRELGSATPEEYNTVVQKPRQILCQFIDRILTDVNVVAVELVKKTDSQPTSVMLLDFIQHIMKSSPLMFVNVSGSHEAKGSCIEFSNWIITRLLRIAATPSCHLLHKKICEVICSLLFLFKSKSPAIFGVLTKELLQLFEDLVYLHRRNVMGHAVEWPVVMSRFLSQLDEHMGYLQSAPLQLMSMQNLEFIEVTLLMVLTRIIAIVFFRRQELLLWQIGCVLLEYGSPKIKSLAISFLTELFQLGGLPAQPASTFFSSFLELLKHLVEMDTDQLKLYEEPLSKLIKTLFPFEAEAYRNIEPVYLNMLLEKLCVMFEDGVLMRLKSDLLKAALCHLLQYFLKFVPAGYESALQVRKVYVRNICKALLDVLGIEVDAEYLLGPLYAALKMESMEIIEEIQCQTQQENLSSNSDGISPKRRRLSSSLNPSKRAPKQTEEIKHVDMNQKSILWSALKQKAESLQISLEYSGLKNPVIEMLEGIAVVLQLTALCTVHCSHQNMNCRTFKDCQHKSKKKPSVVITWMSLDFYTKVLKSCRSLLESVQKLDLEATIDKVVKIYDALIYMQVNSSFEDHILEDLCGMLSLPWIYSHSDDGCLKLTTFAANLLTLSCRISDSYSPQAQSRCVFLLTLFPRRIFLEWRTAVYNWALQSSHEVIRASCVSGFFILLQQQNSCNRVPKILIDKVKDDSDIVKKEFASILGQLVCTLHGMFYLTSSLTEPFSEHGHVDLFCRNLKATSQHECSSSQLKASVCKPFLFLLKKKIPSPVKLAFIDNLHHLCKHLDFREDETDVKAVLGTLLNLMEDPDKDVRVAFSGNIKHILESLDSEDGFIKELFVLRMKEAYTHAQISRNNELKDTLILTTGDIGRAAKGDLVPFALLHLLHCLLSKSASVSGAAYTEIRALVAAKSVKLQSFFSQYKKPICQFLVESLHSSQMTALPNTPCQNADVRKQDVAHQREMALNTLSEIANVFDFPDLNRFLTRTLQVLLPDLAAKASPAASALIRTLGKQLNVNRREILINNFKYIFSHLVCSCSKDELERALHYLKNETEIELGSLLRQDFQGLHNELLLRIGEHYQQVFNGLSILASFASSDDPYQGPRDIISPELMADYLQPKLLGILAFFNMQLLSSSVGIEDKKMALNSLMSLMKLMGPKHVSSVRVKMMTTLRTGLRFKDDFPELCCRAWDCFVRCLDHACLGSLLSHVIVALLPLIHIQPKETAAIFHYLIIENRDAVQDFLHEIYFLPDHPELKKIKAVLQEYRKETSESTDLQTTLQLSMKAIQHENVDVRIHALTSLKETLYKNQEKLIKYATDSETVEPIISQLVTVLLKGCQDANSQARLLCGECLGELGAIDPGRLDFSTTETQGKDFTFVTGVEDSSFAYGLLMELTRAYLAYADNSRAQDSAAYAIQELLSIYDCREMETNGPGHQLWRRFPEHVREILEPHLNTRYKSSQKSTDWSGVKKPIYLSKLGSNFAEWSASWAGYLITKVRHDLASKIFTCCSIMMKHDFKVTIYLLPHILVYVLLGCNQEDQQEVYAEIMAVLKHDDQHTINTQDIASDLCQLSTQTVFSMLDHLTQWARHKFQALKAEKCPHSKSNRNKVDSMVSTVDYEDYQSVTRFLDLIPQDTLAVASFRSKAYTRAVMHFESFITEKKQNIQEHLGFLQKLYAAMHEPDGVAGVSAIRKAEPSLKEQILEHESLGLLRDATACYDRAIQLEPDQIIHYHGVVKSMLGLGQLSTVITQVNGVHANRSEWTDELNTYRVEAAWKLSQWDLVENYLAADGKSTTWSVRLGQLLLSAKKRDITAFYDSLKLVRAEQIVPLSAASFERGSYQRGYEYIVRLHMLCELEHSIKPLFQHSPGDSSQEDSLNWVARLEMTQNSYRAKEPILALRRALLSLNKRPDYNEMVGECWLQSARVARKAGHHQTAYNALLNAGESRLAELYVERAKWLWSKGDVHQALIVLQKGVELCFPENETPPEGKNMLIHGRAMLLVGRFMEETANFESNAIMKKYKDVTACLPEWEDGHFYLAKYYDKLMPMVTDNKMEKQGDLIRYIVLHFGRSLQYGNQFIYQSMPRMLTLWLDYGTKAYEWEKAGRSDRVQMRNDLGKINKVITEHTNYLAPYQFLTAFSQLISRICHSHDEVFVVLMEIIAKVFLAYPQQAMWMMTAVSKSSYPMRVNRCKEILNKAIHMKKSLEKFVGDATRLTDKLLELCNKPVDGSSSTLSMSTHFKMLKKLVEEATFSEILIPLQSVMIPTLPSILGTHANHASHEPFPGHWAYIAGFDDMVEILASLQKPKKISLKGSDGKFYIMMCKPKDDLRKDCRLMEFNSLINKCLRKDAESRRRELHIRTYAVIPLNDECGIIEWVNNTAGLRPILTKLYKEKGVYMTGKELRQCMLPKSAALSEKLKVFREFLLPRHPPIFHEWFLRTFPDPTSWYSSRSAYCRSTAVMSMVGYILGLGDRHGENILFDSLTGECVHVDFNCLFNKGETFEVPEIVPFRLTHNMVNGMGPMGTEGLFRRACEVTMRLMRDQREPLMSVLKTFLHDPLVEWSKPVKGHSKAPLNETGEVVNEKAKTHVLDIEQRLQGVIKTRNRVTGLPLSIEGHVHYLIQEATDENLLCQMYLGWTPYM", "experiment": "Inhibition of ATR ATP labeling site in human A-375 cells at 0.05 uM by KiNativ Profiling analysis relative to control", "assay_type": "cell-based"}, "[12]": {"target": "Serine/threonine-protein kinase 10 (Homo sapiens) (UniProt O94804)", "experiment": "Inhibition of LOK Lys1 labeling site in human A-375 cells at 0.5 uM by KiNativ Profiling analysis relative to control", "assay_type": "cell-based"}},
  "data": [
    {"smiles": "CNc1cc(Oc2cc(C(=O)Nc3cc(N4CCN(C)CC4)cc(C(F)(F)F)c3)ccc2C)ncn1", "values": [
      {"measurement": "inhibition", "setting": "[1]", "result": 7, "unit": "%"}
    ]},
    {"smiles": "CCN1CCN(Cc2ccc(NC(=O)c3ccc(C)c(Oc4ccnc5[nH]ccc45)c3)cc2C(F)(F)F)CC1", "values": [
      {"measurement": "inhibition", "setting": "[2]", "result": 90.3, "unit": "%"},
      {"measurement": "IC50", "setting": "[3]", "result": "> 10", "unit": "µM"},
      {"measurement": "inhibition", "setting": "[4]", "result": 35.7, "unit": "%"},
      {"measurement": "inhibition at 0.05 µM", "setting": "[5]", "result": -7.2, "unit": "%"},
      {"measurement": "inhibition", "setting": "[6]", "result": 18.9, "unit": "%"},
      {"measurement": "inhibition", "setting": "[7]", "result": -0.7, "unit": "%"},
      {"measurement": "inhibition", "setting": "[8]", "result": 75.6, "unit": "%"},
      {"measurement": "inhibition", "setting": "[9]", "result": 33.4, "unit": "%"},
      {"measurement": "inhibition", "setting": "[10]", "result": 91.8, "unit": "%"},
      {"measurement": "inhibition", "setting": "[11]", "result": 7.9, "unit": "%"},
      {"measurement": "inhibition", "setting": "[12]", "result": 71.7, "unit": "%"}
    ]},
    {"smiles": "CNc1cc(Oc2cc(C(=O)Nc3cc(-n4cnc(C)c4)cc(C(F)(F)F)c3)ccc2C)ncn1", "values": [
      {"measurement": "inhibition", "setting": "[1]", "result": 18.4, "unit": "%"}
    ]},
    {"smiles": "CCN1CCN(Cc2ccc(NC(=O)c3ccc(C)c(/C=C/c4cnc5[nH]ccc5c4OC)c3)cc2C(F)(F)F)CC1", "values": [
      {"measurement": "inhibition", "setting": "[2]", "result": 76.9, "unit": "%"},
      {"measurement": "IC50", "setting": "[3]", "result": "> 10", "unit": "µM"},
      {"measurement": "inhibition", "setting": "[4]", "result": 16.9, "unit": "%"},
      {"measurement": "inhibition at 0.05 µM", "setting": "[5]", "result": -27, "unit": "%"},
      {"measurement": "inhibition", "setting": "[6]", "result": 66.6, "unit": "%"},
      {"measurement": "inhibition", "setting": "[7]", "result": -9.6, "unit": "%"},
      {"measurement": "inhibition", "setting": "[8]", "result": 26.3, "unit": "%"},
      {"measurement": "inhibition", "setting": "[9]", "result": 13.3, "unit": "%"},
      {"measurement": "inhibition", "setting": "[10]", "result": 31.9, "unit": "%"},
      {"measurement": "inhibition", "setting": "[11]", "result": -7.3, "unit": "%"},
      {"measurement": "inhibition", "setting": "[12]", "result": 60.7, "unit": "%"}
    ]}
  ]
}
